# In ChEMBL document CHEMBL3046604, “Synthesis and fungistatic activity of new groups of 2,4-dihydroxythiobenzoyl derivatives against phytopathogenic fungi” (J Agric Food Chem, 2003):
# Tests used:
# [1] = test system: Rhizoctonia solani; assay: Fungistatic activity against Rhizoctonia solani assessed as mycelial growth inhibition at 200 ug/ml after 4 to 8 days relative to control; format: functional; details: read-out: GI
# In short: (§1)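 Compound solutions or suspensions were diluted into PDA agar to final 200 or 20 µg/mL and poured into Petri dishes. Once the agar set, mycelium-covered agar disks of the fungus were placed at three sites on the surface. Linear colony growth was measured after 4-8 days, depending on the culture. Inhibition J = [(C − T)/C] × 100 versus untreated control, reported on a four-degree scale.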
# [2] = test system: Botrytis cinerea; assay: Fungistatic activity against Botryotinia fuckeliana assessed as mycelial growth inhibition at 200 ug/ml after 4 to 8 days relative to control; format: functional; details: read-out: GI; in short: as §1
# [3] = Lipophilicity, log K of the compound in methanol-water mixture by HPLC; format: physicochemical
# In short: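 Reversed-phase HPLC on a Hypersil BDS C18 column (5 µm, 150 × 4.6 mm) with UV detection at 320 nm. Samples were dissolved in methanol. Mobile phase was methanol at varying volume fractions in 10 mM acetate buffer pH 4, run at 1 mL/min and room temperature. Dead time was taken from injection of acetone dissolved in water.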
# [4] = test system: Botrytis cinerea; assay: Fungistatic activity against Botryotinia fuckeliana assessed as mycelial growth inhibition at 20 ug/ml after 4 to 8 days relative to control; format: functional; details: read-out: GI; in short: as §1
# [5] = test system: Alternaria alternata; assay: Fungistatic activity against Alternaria alternata assessed as mycelial growth inhibition at 20 ug/ml after 4 to 8 days relative to control; format: functional; details: read-out: GI; in short: as §1
# [6] = test system: Fusarium culmorum; assay: Fungistatic activity against Fusarium culmorum assessed as mycelial growth inhibition at 200 ug/ml after 4 to 8 days relative to control; format: functional; details: read-out: GI; in short: as §1
# [7] = test system: Rhizoctonia solani; assay: Fungistatic activity against Rhizoctonia solani assessed as mycelial growth inhibition at 20 ug/ml after 4 to 8 days relative to control; format: functional; details: read-out: GI; in short: as §1
# [8] = test system: Blumeria graminis; assay: Fungistatic activity against Blumeria graminis infested wheat seedling assessed as inhibition of fungal infection at 500 ug/ml applied as spray after 7 to 14 days under green house conditions relative to control; format: functional
# In short: (§2)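 Greenhouse test on healthy wheat seedlings with Erysiphe graminis. At the well-developed first-leaf stage, plants were sprayed with compound solution at 1000 or 500 µg/mL, 10 mL of solution per treatment, with three repeats in 9 cm paraffin cups.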
# [9] = test system: Phytophthora cactorum; assay: Fungistatic activity against Phytophthora cactorum assessed as mycelial growth inhibition at 200 ug/ml after 4 to 8 days relative to control; format: functional; details: read-out: GI; in short: as §1
# [10] = test system: Phytophthora cactorum; assay: Fungistatic activity against Phytophthora cactorum assessed as mycelial growth inhibition at 20 ug/ml after 4 to 8 days relative to control; format: functional; details: read-out: GI; in short: as §1
# [11] = test system: Alternaria alternata; assay: Fungistatic activity against Alternaria alternata assessed as mycelial growth inhibition at 200 ug/ml after 4 to 8 days relative to control; format: functional; details: read-out: GI; in short: as §1
# [12] = test system: Blumeria graminis; assay: Fungistatic activity against Blumeria graminis infested wheat seedling assessed as inhibition of fungal infection at 1000 ug/ml applied as spray after 7 to 14 days under green house conditions relative to control; format: functional; in short: as §2
# [13] = test system: Fusarium culmorum; assay: Fungistatic activity against Fusarium culmorum assessed as mycelial growth inhibition at 20 ug/ml after 4 to 8 days relative to control; format: functional; details: read-out: GI; in short: as §1
SMILES,inhibition of growth at 200 µg/mL [1],inhibition of growth at 200 µg/mL [2],log K [3],inhibition of growth at 20 µg/mL [4],inhibition of growth at 20 µg/mL [5],inhibition of growth at 200 µg/mL [6],inhibition of growth at 20 µg/mL [7],inhibition at 500 µg/mL [8],inhibition of growth at 200 µg/mL [9],inhibition of growth at 20 µg/mL [10],inhibition of growth at 200 µg/mL [11],inhibition at 1000 µg/mL [12],inhibition of growth at 20 µg/mL [13]
Oc1ccc(C(=S)Nc2ccccc2Sc2ccc(Cl)cc2)c(O)c1,21%,0%,0.446,0%,0%,21%,0%,0%,0%,0%,41%,0%,0%
Oc1ccc(C(=S)n2c(Cl)nc3ccccc32)c(O)c1,81%,81%,0.378,0%,21%,81%,21%,0%,81%,21%,81%,41%,0%
Oc1ccc(C(=S)NN=C(c2ccccc2)c2ccccc2)c(O)c1,0%,0%,0.642,0%,0%,0%,0%,0%,41%,0%,41%,21%,0%
Oc1ccc(C(=S)NNc2nncc3ccccc23)c(O)c1,,,0.228,,,,,,,,,,
CC(C)(C)c1nnc(NC(=S)c2ccc(O)cc2O)s1,0%,0%,-0.131,0%,0%,0%,0%,0%,0%,0%,0%,21%,0%
N#CCc1nn(-c2ccccc2)c(NC(=S)c2ccc(O)cc2O)c1C#N,21%,21%,0.373,0%,0%,0%,0%,0%,61%,0%,41%,21%,0%
CCOc1ccc(C(=O)NNC(=S)c2ccc(O)cc2O)cc1,,,0.352,,,,,,,,,,
Oc1ccc(C(=S)NC2=NN(c3ccccc3)CC2)c(O)c1,,,0.643,,,,,,,,,,
Oc1ccc(C(=S)NC(=S)c2cccnc2)c(O)c1,61%,81%,0.751,0%,0%,81%,0%,0%,81%,0%,61%,21%,0%
CCOC(=O)c1c(C)csc1NC(=S)c1ccc(O)cc1O,,,-0.28,,,,,,,,,,
